According to ChEMBL document CHEMBL1126988, “Quinolone antibacterials containing the new 7-[3-(1-aminoethyl)-1- pyrrolidinyl] side chain: the effects of the 1-aminoethyl moiety and its stereochemical configurations on potency and in vivo efficacy” (J Med Chem, 1993):
Values after ≈ are worked out from the molar mass of the structure shown.

Key:
Escherichia coli [1] = test: Antibacterial activity against Escherichia coli Vogel after oral administration in mouse; assay type: functional; conditions: Escherichia coli, po; read-out: PD50
Escherichia coli [2] = test: Antibacterial activity against Escherichia coli Vogel after subcutaneous administration in mouse; assay type: functional; conditions: Escherichia coli, sc; read-out: PD50
[3] = Clonogenic cytotoxicity against hamster V-79 cells; assay type: functional, Cricetulus griseus, V79
Method in brief: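 Chinese hamster V-79 cells grown overnight, then drug-treated for 3 h at 37 °C. Medium is replaced with fresh medium and cells are incubated 5 days to allow colony formation. IC50 (µg/mL) is the concentration inhibiting colony formation by 50% relative to control.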

Staphylococcus aureus [4] = test: Minimum inhibitory concentration was evaluated in vitro against Staphylococcus aureus H 228; assay type: functional
Method in brief: (§1)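 Standard microtitration broth assay against a panel of 10 Gram-positive and Gram-negative organisms. MIC read in µg/mL and averaged over multiple experiments.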

Enterococcus faecalis = test: Minimum inhibitory concentration was evaluated in vitro against Enterococcus faecalis MGH-2; assay type: functional; method in brief: as §1
Klebsiella pneumoniae = test: Minimum inhibitory concentration was evaluated in vitro against Klebsiella pneumoniae MGH2; assay type: functional; method in brief: as §1
Enterobacter cloacae = test: Minimum inhibitory concentration in vitro against Enterobacter cloacae MA 2646; assay type: functional
Streptococcus pyogenes [5] = test: Antibacterial activity measured as mouse protection against Streptococcus pyogenes C 203 after subcutaneous administration; assay type: functional; conditions: for ED50: Streptococcus pyogenes, C 203, sc, read-out: PD50
Streptococcus pyogenes [6] = test: Minimum inhibitory concentration was evaluated in vitro against Streptococcus pyogenes C 203; assay type: functional; method in brief: as §1
Pseudomonas aeruginosa = test: Minimum inhibitory concentration was evaluated in vitro against Pseudomonas aeruginosa UI-18; assay type: functional; method in brief: as §1
Streptococcus pyogenes [7] = test: Compounds were evaluated in vivo for antibacterial activity for mouse protection against Streptococcus pyogenes C 203 after oral administration; assay type: functional; conditions: for ED50: Streptococcus pyogenes, C 203, po, read-out: PD50
Mus musculus = species: Mus musculus; test: Compounds were evaluated for phototoxicity no-effect dose in mouse; assay type: functional
Method in brief: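 Depilated female CD-1 mice, five per dose plus controls. Animals are dosed orally and then exposed daily to UV-A (320–400 nm) for 3 h, for up to 4 days or until a definite positive response. Redness or erythema relative to controls, read 24 h after irradiation, counts as positive. Reported as the highest dose with no effect (mg/kg).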

Providencia rettgeri = test: Minimum inhibitory concentration was evaluated in vitro against Providencia rettgeri M1771; assay type: functional; method in brief: as §1
Escherichia coli [8] = test: Antibacterial activity in vitro against Escherichia coli Vogel; assay type: functional; method in brief: as §1
Streptococcus pneumoniae = test: Minimum inhibitory concentration was evaluated in vitro against Streptococcus pneumoniae SV-1; assay type: functional; method in brief: as §1
Staphylococcus aureus [9] = test: Minimum inhibitory concentration was evaluated in vitro against Staphylococcus aureus UC 76; assay type: functional; method in brief: as §1
DNA gyrase = DNA gyrase (Escherichia coli, UniProt P0AES4+P0AES6); test: Inhibition against DNA gyrase; assay type: protein-complex assay
[10] = Staphylococcus aureus, read-out: MIC
[11] = Enterococcus faecalis, read-out: MIC
[12] = Klebsiella pneumoniae, read-out: MIC
[13] = Enterobacter cloacae, read-out: MIC
[14] = Streptococcus pyogenes, read-out: MIC
[15] = Pseudomonas aeruginosa, read-out: MIC
[16] = Providencia rettgeri, read-out: MIC
[17] = Escherichia coli, read-out: MIC
[18] = Streptococcus pneumoniae, read-out: MIC

Row | Structure (SMILES) | ED50 (Escherichia coli [1]) [mg/kg] | ED50 (Escherichia coli [2]) [mg/kg] | Cytotoxicity [3] [µg/mL] | MIC (Staphylococcus aureus [4]; [10]) [µg/mL] | MIC (Enterococcus faecalis; [11]) [µg/mL] | MIC (Klebsiella pneumoniae; [12]) [µg/mL] | MIC (Enterobacter cloacae; [13]) [µg/mL] | ED50 (Streptococcus pyogenes [5]) [mg/kg] | MIC (Streptococcus pyogenes [6]; [14]) [µg/mL] | MIC (Pseudomonas aeruginosa; [15]) [µg/mL] | ED50 (Streptococcus pyogenes [7]) [mg/kg] | Dose (Mus musculus) [mg/kg] | MIC (Providencia rettgeri; [16]) [µg/mL] | MIC (Escherichia coli [8]; [17]) [µg/mL] | MIC (Streptococcus pneumoniae; [18]) [µg/mL] | MIC (Staphylococcus aureus [9]; [10]) [µg/mL] | other results
1 | CN[C@H](C)[C@H]1CCN(c2c(F)cc3c(=O)c(C(=O)O)cn(C4CC4)c3c2C(F)(F)F)C1 (mixture of isomers) | 4 | 2 | 130 | 0.025 | 0.1 | 0.8 | 0.4 | 0.3 | 0.013 | 3.1 | 0.8 | >100 | 0.8 | 0.4 | 0.013 | 0.013 | –
2 | CN[C@H](C)[C@H]1CCN(c2c(F)c(N)c3c(=O)c(C(=O)O)cn(C4CC4)c3c2F)C1 (mixture of isomers) | 3 | 0.4 | 17 | – | – | – | – | – | – | – | – | <30 | – | – | – | – | MIC (Staphylococcus aureus [4]): 0.003 µg/mL; MIC (Enterococcus faecalis): 0.013 µg/mL; MIC (Klebsiella pneumoniae): 0.05 µg/mL; MIC (Enterobacter cloacae): 0.025 µg/mL; PD50 (Streptococcus pyogenes [5]): 0.3 mg/kg; MIC (Streptococcus pyogenes [6]): 0.003 µg/mL; MIC (Pseudomonas aeruginosa): 0.8 µg/mL; PD50 (Streptococcus pyogenes [7]): 0.6 mg/kg; MIC (Providencia rettgeri): 0.1 µg/mL; MIC (Escherichia coli [8]): 0.025 µg/mL; MIC (Streptococcus pneumoniae): 0.003 µg/mL; MIC (Staphylococcus aureus [9]): 0.003 µg/mL
3 | CCn1cc(C(=O)O)c(=O)c2cc(F)c(N3CC[C@H]([C@@H](C)N)C3)c(F)c21 (mixture of isomers) | 3 | 1 | 9.8 | 0.025 | 0.013 | 0.1 | 0.05 | 0.4 | 0.003 | 0.8 | 1 | <10 | 0.2 | 0.05 | 0.003 | 0.006 | –
4 | C[C@@H](N)[C@@H]1CCN(c2nc3c(cc2F)c(=O)c(C(=O)O)cn3C2CC2)C1 | – | – | – | 0.05 (≈ 0.139 µM) | 0.05 (≈ 0.139 µM) | 0.1 (≈ 0.277 µM) | 0.05 (≈ 0.139 µM) | 2 | 0.013 (≈ 0.0361 µM) | 0.8 (≈ 2.22 µM) | 14 | – | 0.4 (≈ 1.11 µM) | 0.05 (≈ 0.139 µM) | 0.006 (≈ 0.0166 µM) | 0.006 (≈ 0.0166 µM) | IC50 (DNA gyrase): 2080 nM
5 | Nc1c(F)c(N2CCC(N)C2)cc2c1c(=O)c(C(=O)O)cn2C1CC1 (stereo unspecified) | 8 | 1 | 12 | 0.1 (≈ 0.289 µM) | 0.1 (≈ 0.289 µM) | 0.025 (≈ 0.0722 µM) | 0.013 (≈ 0.0375 µM) | 6 | 0.05 (≈ 0.144 µM) | 0.4 (≈ 1.15 µM) | 110 | >300 | 0.1 (≈ 0.289 µM) | 0.013 (≈ 0.0375 µM) | 0.025 (≈ 0.0722 µM) | 0.025 (≈ 0.0722 µM) | –
6 | CCNC[C@@H]1CCN(c2c(F)cc3c(=O)c(C(=O)O)cn(CC)c3c2F)C1 | 10 | 3 | 190 | 0.05 (≈ 0.132 µM) | 0.1 (≈ 0.264 µM) | 0.1 (≈ 0.264 µM) | 0.2 (≈ 0.527 µM) | 4 | 0.1 (≈ 0.264 µM) | 1.6 (≈ 4.22 µM) | 10 | 1.5 | 0.2 (≈ 0.527 µM) | 0.1 (≈ 0.264 µM) | 0.1 (≈ 0.264 µM) | 0.05 (≈ 0.132 µM) | –
7 | Nc1c(F)c(N2CCC(N)C2)c(F)c2c1c(=O)c(C(=O)O)cn2C1CC1 (stereo unspecified) | 1 | 0.3 | 15 | 0.013 (≈ 0.0357 µM) | 0.025 (≈ 0.0686 µM) | 0.006 (≈ 0.0165 µM) | 0.013 (≈ 0.0357 µM) | 8 | 0.025 (≈ 0.0686 µM) | 0.05 (≈ 0.137 µM) | 28 | 55 | 0.025 (≈ 0.0686 µM) | 0.006 (≈ 0.0165 µM) | 0.006 (≈ 0.0165 µM) | 0.006 (≈ 0.0165 µM) | –
8 | CNC(C)C1CCN(c2nc3c(cc2F)c(=O)c(C(=O)O)cn3-c2ccc(F)cc2F)C1 (racemic) | 6 | 2 | 310 | 0.1 (≈ 0.224 µM) | 0.2 (≈ 0.448 µM) | 0.8 (≈ 1.79 µM) | 0.8 (≈ 1.79 µM) | 1 | 0.05 (≈ 0.112 µM) | 3.1 (≈ 6.94 µM) | 4 | >100 | 1.6 (≈ 3.58 µM) | 0.4 (≈ 0.896 µM) | 0.025 (≈ 0.056 µM) | 0.025 (≈ 0.056 µM) | –
9 | NC1CCN(c2nc3c(cc2F)c(=O)c(C(=O)O)cn3-c2ccc(F)cc2F)C1 (stereo unspecified) [TOSUFLOXACIN] | 0.5 | 0.2 | 120 | 0.05 (≈ 0.124 µM) | 0.1 (≈ 0.247 µM) | 0.1 (≈ 0.247 µM) | 0.025 (≈ 0.0618 µM) | 3 | 0.05 (≈ 0.124 µM) | 0.4 (≈ 0.989 µM) | 5 | >100 | 0.1 (≈ 0.247 µM) | 0.025 (≈ 0.0618 µM) | 0.05 (≈ 0.124 µM) | 0.013 (≈ 0.0322 µM) | –
10 | CCN[C@@H](C)[C@@H]1CCN(c2nc3c(cc2F)c(=O)c(C(=O)O)cn3C2CC2)C1 (racemic) | 2 | 1 | 130 | 0.1 (≈ 0.257 µM) | – | 0.2 (≈ 0.515 µM) | 0.1 (≈ 0.257 µM) | – | – | 1.6 (≈ 4.12 µM) | – | <30 | 0.8 (≈ 2.06 µM) | 0.1 (≈ 0.257 µM) | – | – | MIC (Enterococcus faecalis): 0.05 µg/mL (≈ 0.129 µM); PD50 (Streptococcus pyogenes [5]): 2 mg/kg; MIC (Streptococcus pyogenes [6]): 0.05 µg/mL (≈ 0.129 µM); PD50 (Streptococcus pyogenes [7]): 2 mg/kg; MIC (Streptococcus pneumoniae): 0.025 µg/mL (≈ 0.0644 µM); MIC (Staphylococcus aureus [9]): 0.025 µg/mL (≈ 0.0644 µM)
11 | CCN[C@H](C)[C@H]1CCN(c2c(F)cc3c(=O)c(C(=O)O)cn(C4CC4)c3c2OC)C1 (racemic) | 5 | 2 | 110 | 0.013 (≈ 0.0311 µM) | 0.025 (≈ 0.0599 µM) | 0.2 (≈ 0.479 µM) | 0.1 (≈ 0.24 µM) | 0.2 | 0.006 (≈ 0.0144 µM) | 3.1 (≈ 7.43 µM) | 0.5 | >100 | 0.4 (≈ 0.958 µM) | 0.1 (≈ 0.24 µM) | 0.006 (≈ 0.0144 µM) | 0.003 (≈ 0.00719 µM) | –
12 | COc1c(N2CCC(N)C2)c(F)cc2c(=O)c(C(=O)O)cn(C3CC3)c12 (stereo unspecified) | 3 | 0.4 | 45 | 0.05 (≈ 0.138 µM) | 0.05 (≈ 0.138 µM) | 0.05 (≈ 0.138 µM) | 0.025 (≈ 0.0692 µM) | 3 | 0.025 (≈ 0.0692 µM) | 0.2 (≈ 0.553 µM) | 10 | >100 | 0.1 (≈ 0.277 µM) | 0.025 (≈ 0.0692 µM) | 0.025 (≈ 0.0692 µM) | 0.013 (≈ 0.036 µM) | –
13 | C[C@@H](N)[C@H]1CCN(c2c(F)c(N)c3c(=O)c(C(=O)O)cn(C4CC4)c3c2F)C1 (racemic) | 2 | 0.3 | <7.8 | 0.003 (≈ 0.00765 µM) | 0.003 (≈ 0.00765 µM) | 0.013 (≈ 0.0331 µM) | 0.013 (≈ 0.0331 µM) | 0.1 | 0.003 (≈ 0.00765 µM) | 0.4 (≈ 1.02 µM) | 0.6 | <30 | 0.025 (≈ 0.0637 µM) | 0.013 (≈ 0.0331 µM) | 0.003 (≈ 0.00765 µM) | 0.003 (≈ 0.00765 µM) | –
14 | COc1c(N2CC[C@H]([C@@H](C)N)C2)c(F)cc2c(=O)c(C(=O)O)cn(C3CC3)c12 (racemic) | 4 | 1 | <7.8 | 0.006 (≈ 0.0154 µM) | 0.006 (≈ 0.0154 µM) | 0.05 (≈ 0.128 µM) | 0.05 (≈ 0.128 µM) | 0.3 | 0.003 (≈ 0.0077 µM) | 0.4 (≈ 1.03 µM) | 1 | >100 | 0.05 (≈ 0.128 µM) | 0.025 (≈ 0.0642 µM) | 0.003 (≈ 0.0077 µM) | 0.003 (≈ 0.0077 µM) | –
